# Target: Sigma intracellular receptor 2 (Rattus norvegicus, UniProt Q5U3Y7)
# Test: The compound was tested for binding affinity of Sigma opioid receptor type 2 in rat liver membranes using [3H]DTG ligand; call rule not given here
# Format: cell membranes, Membrane
# Outline: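 σ2 sites: male Sprague–Dawley rat liver membranes (160 μg protein), 5 nM [3H]DTG plus 1 μM dextrallorphan masking σ1, 50 mM Tris-HCl pH 8.0, 120 min at 25 °C; 10 μM haloperidol nonspecific; filtration. IC50 converted to Ki by Cheng–Prusoff.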
# Sequence of Sigma intracellular receptor 2 (Q5U3Y7 whole entry, looked up): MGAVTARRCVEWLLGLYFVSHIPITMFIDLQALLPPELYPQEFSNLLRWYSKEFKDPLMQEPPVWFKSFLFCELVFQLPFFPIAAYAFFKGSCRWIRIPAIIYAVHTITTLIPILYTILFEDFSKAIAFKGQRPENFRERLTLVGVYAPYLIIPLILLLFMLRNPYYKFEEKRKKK
row,SMILES,Ki [nM]
1,C[C@H]1CN(CCCN(c2ccccc2)c2ccccc2)C[C@H](C)N1,351
2,C[C@H]1CN(CCCN(c2ccccc2)c2ccccc2)C[C@H](C)N1CCCc1ccccc1,183
3,C[C@H]1CN(CCCn2c3ccccc3c3cc([N+](=O)[O-])ccc32)C[C@H](C)N1,193
4,C[C@H]1CN(CCCn2c3ccc(Br)cc3c3cc(Br)ccc32)C[C@H](C)N1,675

# The remaining lines, values ahead:
row,Ki [nM],SMILES
1,230,C[C@H]1CN(CCCn2c3ccccc3c3ccccc32)C[C@H](C)N1C
2,145,C[C@H]1CN(CCCn2c3ccccc3c3ccccc32)C[C@H](C)N1CCCc1ccccc1
3,1660,C[C@H]1CN(CCCn2c3ccccc3c3cc(N)ccc32)C[C@H](C)N1

# Target: T1, Norepinephrine transporter (Rattus norvegicus, UniProt Q9WTR4)
# T1 sequence (Q9WTR4 whole entry): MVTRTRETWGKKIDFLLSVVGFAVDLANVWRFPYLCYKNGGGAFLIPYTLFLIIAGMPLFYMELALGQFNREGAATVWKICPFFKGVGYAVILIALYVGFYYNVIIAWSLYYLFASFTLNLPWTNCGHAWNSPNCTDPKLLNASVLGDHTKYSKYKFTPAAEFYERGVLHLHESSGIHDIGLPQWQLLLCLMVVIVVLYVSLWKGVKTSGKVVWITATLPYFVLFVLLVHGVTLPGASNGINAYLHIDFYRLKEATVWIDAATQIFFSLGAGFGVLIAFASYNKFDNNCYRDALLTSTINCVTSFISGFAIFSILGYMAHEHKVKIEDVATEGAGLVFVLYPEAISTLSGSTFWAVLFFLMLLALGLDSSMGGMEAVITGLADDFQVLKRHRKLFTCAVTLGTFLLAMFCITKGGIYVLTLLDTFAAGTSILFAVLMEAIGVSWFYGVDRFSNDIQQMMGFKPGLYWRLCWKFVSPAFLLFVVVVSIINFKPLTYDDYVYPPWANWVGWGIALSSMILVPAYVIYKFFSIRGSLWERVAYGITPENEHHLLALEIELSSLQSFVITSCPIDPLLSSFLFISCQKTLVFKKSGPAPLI
# Test: (§1) The compound was tested for binding affinity nisoxatine ligand
# Outline: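 Male Sprague-Dawley rat frontal cortex membranes in 50 mM Tris, 120 mM NaCl, 5 mM KCl, pH 7.4; 8 mg original wet tissue per tube. Incubation with 0.5 nM [3H]nisoxetine for 60 min at 0-4 °C. Nonspecific binding with 1 μM desipramine. Filtration and scintillation counting; Ki from at least three experiments in triplicate.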
row,SMILES,Ki [µM]
1,C[C@H]1CN(CCCn2c3ccc([N+](=O)[O-])cc3c3cc([N+](=O)[O-])ccc32)C[C@H](C)N1,3.66
2,C[C@@H]1CN(CCCn2c3ccc(Br)cc3c3cc(Br)cc(Br)c32)C[C@@H](C)N1,8.54

# Target: not listed separately
# Test: (§2) Binding affinity of Sigma opioid receptor type 1 in Guinea pig brain membranes using [3H]pentazocine ligand
# Format: cell membranes, Membrane
# Outline: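 σ1 sites: guinea pig brain membranes minus cerebella (350–500 μg protein) with 3 nM [3H](+)-pentazocine in 50 mM Tris-HCl pH 8.0, 120 min at 25 °C; 10 μM haloperidol for nonspecific; filtration on polyethyleneimine-soaked filters. IC50 converted to Ki via Cheng–Prusoff.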
row,SMILES,Ki [nM]
1,C[C@H]1CN(CCCN(c2ccccc2)c2ccccc2)C[C@H](C)N1,138
2,C[C@H]1CN(CCCN(c2ccccc2)c2ccccc2)C[C@H](C)N1CCCc1ccccc1,97.2
3,C[C@H]1CN(CCCn2c3ccccc3c3cc([N+](=O)[O-])ccc32)C[C@H](C)N1,596
4,C[C@H]1CN(CCCn2c3ccc(Br)cc3c3cc(Br)ccc32)C[C@H](C)N1,4420

# Results, then the compound that gave them:
row,Ki [nM],SMILES
1,552,C[C@H]1CN(CCCn2c3ccccc3c3ccccc32)C[C@H](C)N1C
2,104,C[C@H]1CN(CCCn2c3ccccc3c3ccccc32)C[C@H](C)N1CCCc1ccccc1
3,5720,C[C@H]1CN(CCCn2c3ccccc3c3cc(N)ccc32)C[C@H](C)N1

# Target: T2, Sodium-dependent dopamine transporter (Rattus norvegicus, UniProt P23977)
# T2 sequence (P23977 whole entry): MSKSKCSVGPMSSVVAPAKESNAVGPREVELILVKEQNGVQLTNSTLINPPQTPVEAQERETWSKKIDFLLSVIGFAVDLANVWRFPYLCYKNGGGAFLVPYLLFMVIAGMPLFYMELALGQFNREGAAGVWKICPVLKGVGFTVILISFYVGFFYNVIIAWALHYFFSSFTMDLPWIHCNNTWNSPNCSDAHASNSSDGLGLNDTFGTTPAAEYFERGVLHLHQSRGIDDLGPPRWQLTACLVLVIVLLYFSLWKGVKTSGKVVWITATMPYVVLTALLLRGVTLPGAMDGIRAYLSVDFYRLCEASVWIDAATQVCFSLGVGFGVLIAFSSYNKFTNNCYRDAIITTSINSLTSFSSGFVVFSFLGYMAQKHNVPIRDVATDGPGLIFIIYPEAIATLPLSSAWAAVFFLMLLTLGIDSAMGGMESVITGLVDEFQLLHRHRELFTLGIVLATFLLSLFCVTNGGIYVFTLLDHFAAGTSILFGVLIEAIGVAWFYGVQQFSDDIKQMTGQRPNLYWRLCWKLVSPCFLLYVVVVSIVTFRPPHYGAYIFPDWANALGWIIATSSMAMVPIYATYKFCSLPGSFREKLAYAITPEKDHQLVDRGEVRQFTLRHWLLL
# Test: (§3) Binding affinity Sprague-Dawley rats using [3H]WIN-35428 ligand
# Outline: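 Rat caudate-putamen membranes washed in ice-cold Krebs-HEPES pH 7.4, ~0.3% w/v (150–300 μg protein). Drug added 5 min before 1.5 nM [3H]WIN 35,428; 1 h on ice; filtration.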
row,SMILES,Ki [nM]
1,Clc1ccccc1N1CCN(CCCn2c3ccccc3c3ccccc32)CC1,113000
2,C[C@H]1CN(CCCN(c2ccccc2)c2ccccc2)C[C@H](C)N1,813
3,C[C@H]1CN(CCCN(c2ccccc2)c2ccccc2)C[C@H](C)N1CCCc1ccccc1,61
4,C[C@H]1CN(CCCn2c3ccccc3c3cc([N+](=O)[O-])ccc32)C[C@H](C)N1,109
5,C[C@H]1CN(CCCn2c3ccc(Br)cc3c3cc(Br)ccc32)C[C@H](C)N1,3890
6,c1ccc(N2CCN(CCCn3c4ccccc4c4ccccc43)CC2)cc1,4930

# More lines, now with the values ahead:
row,Ki [nM],SMILES
1,436,C[C@H]1CN(CCCn2c3ccccc3c3ccccc32)C[C@H](C)N1C
2,263,C[C@H]1CN(CCCn2c3ccccc3c3ccccc32)C[C@H](C)N1CCCc1ccccc1
3,2400,C[C@H]1CN(CCCn2c3ccccc3c3cc(N)ccc32)C[C@H](C)N1
4,224,C[C@@H]1CN(CCCn2c3ccccc3c3ccccc32)C[C@H](C)N1 [RIMCAZOLE]

# Target: T3, Sodium-dependent serotonin transporter (Rattus norvegicus, UniProt P31652)
# T3 sequence (P31652 whole entry): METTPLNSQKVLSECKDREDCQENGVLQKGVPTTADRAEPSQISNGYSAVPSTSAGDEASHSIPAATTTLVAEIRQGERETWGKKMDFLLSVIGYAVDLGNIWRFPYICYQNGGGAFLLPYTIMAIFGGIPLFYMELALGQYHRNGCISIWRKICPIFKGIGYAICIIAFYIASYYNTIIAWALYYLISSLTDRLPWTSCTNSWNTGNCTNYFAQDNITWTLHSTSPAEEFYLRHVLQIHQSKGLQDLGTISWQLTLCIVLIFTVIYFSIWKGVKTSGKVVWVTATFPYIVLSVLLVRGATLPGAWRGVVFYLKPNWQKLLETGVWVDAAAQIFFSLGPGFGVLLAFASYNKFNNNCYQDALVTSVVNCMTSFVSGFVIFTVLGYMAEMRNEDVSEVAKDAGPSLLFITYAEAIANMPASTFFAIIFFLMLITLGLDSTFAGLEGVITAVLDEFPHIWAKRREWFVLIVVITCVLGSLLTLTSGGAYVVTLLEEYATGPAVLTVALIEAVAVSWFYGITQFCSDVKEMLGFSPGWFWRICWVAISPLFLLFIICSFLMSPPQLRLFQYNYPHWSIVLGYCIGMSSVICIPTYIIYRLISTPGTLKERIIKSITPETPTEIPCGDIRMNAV
# Test: (§4) Binding affinity against Serotonin transporter in male Sprague-Dawley rats using [3H]paroxetine ligand
# Outline: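 Male Sprague-Dawley rat midbrain membranes in 50 mM Tris, 120 mM NaCl, 5 mM KCl, pH 7.4; 1.5 mg original wet tissue per tube. Incubation with 0.2 nM [3H]paroxetine for 90 min at room temperature. Nonspecific binding with 1 μM citalopram. Filtration and scintillation counting; Ki from at least three experiments in triplicate.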
row,SMILES,Ki [nM]
1,C[C@H]1CN(CCCn2c3ccc([N+](=O)[O-])cc3c3cc([N+](=O)[O-])ccc32)C[C@H](C)N1,1850
2,C[C@@H]1CN(CCCn2c3ccc(Br)cc3c3cc(Br)cc(Br)c32)C[C@@H](C)N1,1610

# Target: T3, Sodium-dependent serotonin transporter
# Test: Binding affinity against Serotonin transporter in male Sprague-Dawley rats using [3H]paroxetine ligand; IA = inactive
# Outline: (§5)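 Frozen rat midbrain membranes in 50 mM Tris, 120 mM NaCl, 5 mM KCl pH 7.4; 1.5 mg wet tissue per tube with 0.2 nM [3H]paroxetine, 90 min at room temperature; nonspecific defined with 1 μM citalopram; filtration and scintillation counting.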
row,Ki,SMILES
1,Not Active,Clc1ccccc1N1CCN(CCCn2c3ccccc3c3ccccc32)CC1
2,Not Active,c1ccc(N2CCN(CCCn3c4ccccc4c4ccccc43)CC2)cc1

# Target: T1, Norepinephrine transporter
# Test: The compound was tested for binding affinity nisoxatine ligand; IA = inactive
# Outline: (§6)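 Rat frontal cortex membranes (male Sprague–Dawley) in 50 mM Tris/120 mM NaCl/5 mM KCl pH 7.4; 8 mg wet tissue with 0.5 nM [3H]nisoxetine, 60 min at 0–4 °C; 1 μM desipramine for nonspecific; filtration, scintillation counting.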
row,Ki,SMILES
1,Not Active,Clc1ccccc1N1CCN(CCCn2c3ccccc3c3ccccc32)CC1

# Target: T2, Sodium-dependent dopamine transporter
# Test: Inhibition of Dopamine uptake in male Sprague-Dawley rats using [3H]DA ligand
row,SMILES,IC50 [nM]
1,Clc1ccccc1N1CCN(CCCn2c3ccccc3c3ccccc32)CC1,2770
2,C[C@H]1CN(CCCN(c2ccccc2)c2ccccc2)C[C@H](C)N1,1060
3,C[C@H]1CN(CCCN(c2ccccc2)c2ccccc2)C[C@H](C)N1CCCc1ccccc1,36.6
4,C[C@H]1CN(CCCn2c3ccccc3c3cc([N+](=O)[O-])ccc32)C[C@H](C)N1,111
5,C[C@H]1CN(CCCn2c3ccc([N+](=O)[O-])cc3c3cc([N+](=O)[O-])ccc32)C[C@H](C)N1,3670
6,c1ccc(N2CCN(CCCn3c4ccccc4c4ccccc43)CC2)cc1,1820

# Now from value to compound:
row,IC50 [nM],SMILES
1,472,C[C@H]1CN(CCCn2c3ccccc3c3ccccc32)C[C@H](C)N1C
2,639,C[C@H]1CN(CCCn2c3ccccc3c3ccccc32)C[C@H](C)N1CCCc1ccccc1
3,140,C[C@@H]1CN(CCCn2c3ccccc3c3ccccc32)C[C@H](C)N1 [RIMCAZOLE]

# Target: T3, Sodium-dependent serotonin transporter
# Test: as §4
# Outline: as §5
row,SMILES,Ki [nM]
1,C[C@H]1CN(CCCN(c2ccccc2)c2ccccc2)C[C@H](C)N1,13100
2,C[C@H]1CN(CCCN(c2ccccc2)c2ccccc2)C[C@H](C)N1CCCc1ccccc1,219
3,C[C@H]1CN(CCCn2c3ccccc3c3cc([N+](=O)[O-])ccc32)C[C@H](C)N1,1170
4,C[C@H]1CN(CCCn2c3ccc(Br)cc3c3cc(Br)ccc32)C[C@H](C)N1,1130

# Second part, the compound after the results:
row,Ki [nM],SMILES
1,373,C[C@H]1CN(CCCn2c3ccccc3c3ccccc32)C[C@H](C)N1C
2,44.5,C[C@H]1CN(CCCn2c3ccccc3c3ccccc32)C[C@H](C)N1CCCc1ccccc1
3,2100,C[C@H]1CN(CCCn2c3ccccc3c3cc(N)ccc32)C[C@H](C)N1
4,825,C[C@@H]1CN(CCCn2c3ccccc3c3ccccc32)C[C@H](C)N1 [RIMCAZOLE]

# Target: T1, Norepinephrine transporter
# Test: as §1
# Outline: as §6
row,SMILES,Ki [µM]
1,C[C@H]1CN(CCCN(c2ccccc2)c2ccccc2)C[C@H](C)N1,6.81
2,C[C@H]1CN(CCCN(c2ccccc2)c2ccccc2)C[C@H](C)N1CCCc1ccccc1,3.64
3,C[C@H]1CN(CCCn2c3ccccc3c3cc([N+](=O)[O-])ccc32)C[C@H](C)N1,4.58
4,C[C@H]1CN(CCCn2c3ccc(Br)cc3c3cc(Br)ccc32)C[C@H](C)N1,1.3
5,c1ccc(N2CCN(CCCn3c4ccccc4c4ccccc43)CC2)cc1,4.12

# Results, then the compound that gave them:
row,Ki [µM],SMILES
1,9.37,C[C@H]1CN(CCCn2c3ccccc3c3ccccc32)C[C@H](C)N1C
2,2.49,C[C@H]1CN(CCCn2c3ccccc3c3ccccc32)C[C@H](C)N1CCCc1ccccc1
3,13.9,C[C@H]1CN(CCCn2c3ccccc3c3cc(N)ccc32)C[C@H](C)N1
4,2.16,C[C@@H]1CN(CCCn2c3ccccc3c3ccccc32)C[C@H](C)N1 [RIMCAZOLE]

# Target: T2, Sodium-dependent dopamine transporter
# Test: as §3
# Outline: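 Rat caudate-putamen membranes washed in modified Krebs-HEPES buffer, pH 7.4; 150-300 μg protein per tube. Filtration read-out; Ki by nonlinear least-squares fit; at least three independent experiments.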
row,SMILES,Ki [µM]
1,C[C@H]1CN(CCCn2c3ccc([N+](=O)[O-])cc3c3cc([N+](=O)[O-])ccc32)C[C@H](C)N1,174
2,C[C@@H]1CN(CCCn2c3ccc(Br)cc3c3cc(Br)cc(Br)c32)C[C@@H](C)N1,30.3

# Target: not listed separately
# Test: as §2
# Format: cell membranes, Membrane
# Outline: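 Guinea pig brain membranes (minus cerebella), 350–500 μg protein, with 3 nM [3H](+)-pentazocine in 50 mM Tris-HCl pH 8.0 for 120 min at 25 °C. Nonspecific binding with 10 μM haloperidol. Filtration, then overnight extraction and counting. IC50 from curve fit, converted to Ki by Cheng-Prusoff.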
row,SMILES,Ki [µM]
1,C[C@@H]1CN(CCCn2c3ccc(Br)cc3c3cc(Br)cc(Br)c32)C[C@@H](C)N1,> 6

# — ChEMBL document CHEMBL1132454 (J Med Chem, 1999)
